This is a sample that favours compounds with a hit; in the whole collection about 3.5% have one here.
esBAF inh – blocks esBAF chromatin remodeling in mouse ES cells; Bmi1-luciferase knock-in reporter, 24 h; 100% = twice the neutral-well signal; reporter increase, % at 12.5 µM; 350,000 tested, 2% active; AID 602393; in the data active = activation above about 40%;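 note: 0% = median of the plate's neutral control wells and 100% = double that signal; a rise in the Bmi1 reporter signal indicates esBAF inhibition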
MITF act – MITF TRPM1 promoter activation in melanoma cells. SK-MEL-5 TRPM1-promoter luciferase, 24 h; % of positive control, neutral wells = 0. AID 588334. 300,000 tested, 0.75% active. activation, % at 12.5 µM;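 active = mean activation of at least 80% with every replicate also reaching 80%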;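 note: 0% = neutral control wells and 100% = parthenolide positive control wells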
Cneo AK release – Cryptococcus neoformans lysis via adenylate kinase release; C. neoformans lysis, adenylate kinase release luminescence, 4 h; normalised: neutral wells 0, clomiphene wells 100; lysis activity, % at 15 µM; 360,000 tested, 0.2% active; AID 651654;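 active = mean lysis activity across replicates of at least 80%, whatever share of replicates individually reach that level; inactive = mean lysis activity below 80%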
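Material – Cryptococcus neoformans yeast cells · Quantity – 5 × 10^6 yeast cells/mL · Buffer or medium – YPD medium · Compound – single dose · Timing – 4 h static compound exposure, 37 °C, read 1 h post-reagent · Signal – adenylate kinase release luminescence · Read-out basis – lysis from increased AK signal · Benchmarks – Clomiphene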
Env fusion inh – HIV envelope-mediated fusion inhibition | 360,000 tested, 1.1% active | HeLa-JRFL Env/CEM21 cell fusion, luciferase | inhibition, % at 12.3 µM | AID 651610;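 active = mean replicate inhibition score of at least 50 and every replicate individually at or above 50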;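 note: 0% = plate neutral controls and 100% = maraviroc near 300 nM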
Wnt act – Wnt/beta-catenin pathway activation. AID 743398. activation, % at 9.35 µM. 300,000 tested, 1.2% active. Wnt/beta-catenin reporter cell assay, activator, plate reader; in the data active = activation above about 30%, passing the limit was not always enough;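 note: 0% = neutral control wells and 100% = positive control wells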
ERAP1 HTS inh – inhibitors of human ERAP1 aminopeptidase; AID 652197; inhibition, % at 10.7 µM; recombinant ERAP1, Leu-AMC fluorescence, 60 min; Q9NZ08; 340,000 tested, 0.15% active;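 active = mean replicate inhibition of at least 30%, or all replicates individually reaching that 30% level; inactive = mean below 30% and not every replicate reaching it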;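 note: 0% = neutral control wells and 100% = L-leucinethiol positive control wells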
Target sequence (Q9NZ08 whole entry, looked up): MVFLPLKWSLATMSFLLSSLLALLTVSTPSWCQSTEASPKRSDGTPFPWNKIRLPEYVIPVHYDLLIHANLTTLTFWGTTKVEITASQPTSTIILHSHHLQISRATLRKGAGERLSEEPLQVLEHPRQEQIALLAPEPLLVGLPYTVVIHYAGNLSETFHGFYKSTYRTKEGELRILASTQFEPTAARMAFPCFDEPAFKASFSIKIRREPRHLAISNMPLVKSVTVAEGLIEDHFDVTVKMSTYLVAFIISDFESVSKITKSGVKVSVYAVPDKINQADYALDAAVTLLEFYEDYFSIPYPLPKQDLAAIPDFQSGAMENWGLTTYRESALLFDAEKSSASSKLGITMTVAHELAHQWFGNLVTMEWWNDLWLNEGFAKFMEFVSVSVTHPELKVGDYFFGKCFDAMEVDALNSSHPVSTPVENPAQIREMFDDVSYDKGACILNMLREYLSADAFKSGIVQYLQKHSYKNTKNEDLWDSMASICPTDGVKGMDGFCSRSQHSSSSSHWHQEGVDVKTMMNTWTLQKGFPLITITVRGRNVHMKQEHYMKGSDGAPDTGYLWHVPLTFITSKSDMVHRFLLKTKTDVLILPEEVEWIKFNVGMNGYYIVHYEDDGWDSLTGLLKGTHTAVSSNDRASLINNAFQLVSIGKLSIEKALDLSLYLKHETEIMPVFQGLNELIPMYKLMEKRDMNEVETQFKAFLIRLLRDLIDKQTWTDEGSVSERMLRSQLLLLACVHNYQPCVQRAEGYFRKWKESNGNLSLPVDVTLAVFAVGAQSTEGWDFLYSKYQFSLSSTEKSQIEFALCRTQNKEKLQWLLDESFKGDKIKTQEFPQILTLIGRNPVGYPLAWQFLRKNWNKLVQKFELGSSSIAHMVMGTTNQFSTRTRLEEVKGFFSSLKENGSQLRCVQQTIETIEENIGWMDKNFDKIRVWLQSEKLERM
Ring1 derepress – de-represses Ring1 in mouse ESCs, confirming esBAF inhibition; mouse ESC E14, Ring1 mRNA RT-qPCR fold change; shares compounds with esBAF inh; 550 tested, under 10 active; fold change at 33 µM;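 active = Ring1 gene expression raised more than 2-fold over untreated cells in both replicates at either tested dose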;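 note: Ring1 transcript normalised to actin housekeeping signal by TaqMan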
esBAF Fgf4 qPCR – esBAF inhibition confirmed by Fgf4 repression; shares compounds with esBAF inh; mouse ESC E14, Fgf4 mRNA qPCR fold change; stronger effect = lower value; Fgf4 expression fold change at 33 µM; 550 tested, 4% active;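 active = Fgf4 expression under 0.8 fold of control in both repeat measurements at one or both tested doses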;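 note: Fgf4 transcript normalised to actin in duplex TaqMan qPCR; cells exposed to compound for 24 h before lysis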
Bmi1 derepress – de-represses Bmi1 in mouse ESCs, confirming esBAF inhibition; shares compounds with esBAF inh; mouse ESE14 ES cells, Bmi1 mRNA qPCR fold; stronger effect = higher value; fold change at 33 µM; 550 tested, under 10 active;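 active = Bmi1 expression fold change above 6 at either tested concentration, seen in replicate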;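 note: higher fold means more Bmi1 de-repression and stronger esBAF inhibition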
A549 tox SP – cytotoxicity in A549 cells. shares compounds with esBAF inh. plate reader. cell viability change % (negative = cytotoxic), % at 25 µM, hits read low. 550 tested, under 10 active; call rule not given here
HepG2 tox SP – kills or reduces viability of HepG2 cells; shares compounds with esBAF inh; HepG2 cytotoxicity, plate reader; stronger effect = lower value; 550 tested, 4% active; activity change, negative = inhibition, % at 25 µM; AID 743189; in the data active = activity change below about -50%
HEK293 cytotox SP – kills or reduces viability of HEK293 cells. shares compounds with esBAF inh. HEK293 cytotoxicity, plate reader. activity change, negative = inhibition, % at 25 µM, hits read low. 550 tested, 3% active. AID 743190; in the data active = activity change below about -38%, passing the limit was not always enough
* marks the source's active call; other numbers are inactive results; ? = inconclusive; · = no result shown; [ ] = dose if it differs, or a comment.

SMILES	esBAF inh	MITF act	Cneo AK release	Env fusion inh	Wnt act	ERAP1 HTS inh	Ring1 derepress	esBAF Fgf4 qPCR	Bmi1 derepress	A549 tox SP	HepG2 tox SP	HEK293 cytotox SP
COc1cccc(NC(=O)C(=O)NCCC2CCCCN2S(=O)(=O)c2cccs2)c1 (stereo unspecified)	60.4*	95.9*	·	-32.1	38.5*	-0.9	0.811	0.936	1.35	-5.5	26.8	-7.6
CN1/C(=C/c2cccc[n+]2CCO)Sc2ccccc21	-7.3	·	-0.9	-189.5	-1.1	12.7	·	·	·	·	·	·
O=C(O)CCS(=O)(=O)c1cccc2cccnc12	-0.4	1.2	·	·	·	·	·	·	·	·	·	·
CCCC#Cc1ccc2c(c1)O[C@H](CN(C)C)[C@H](C)CN([C@@H](C)CO)S2(=O)=O	1.8	·	2.4	-35.3[16.7 µM]	·	1.2	·	·	·	·	·	·
O=C(NC[C@H]1CC[C@@H]2[C@@H](CN2S(=O)(=O)c2ccccc2[N+](=O)[O-])O1)C1CC1	·	·	·	·	·	1.9	·	·	·	·	·	·
C/C=C/c1ccc2c(c1)O[C@H](CN(C)C(=O)NC1CCCCC1)[C@@H](C)CN([C@H](C)CO)S2(=O)=O	-2.6	·	7.0	-27.9[16.7 µM]	·	0.9	·	·	·	·	·	·
CO[C@H]1CN(C)C(=O)c2cc(NC(=O)C3CC3)ccc2OC[C@H](C)N(Cc2ccncc2)C[C@@H]1C	1.1	·	54.4	·	·	5.0	·	·	·	·	·	·
O=C1CCCc2c1sc1nc3n(c(=O)c21)CCCCC3	67.6*	33.2	-0.5	-86.8	16.9	·	0.978	0.91	1.27	-7.4	-61.7*	-13.9
CCc1ccc2cc3c(cc2n1)C(=O)c1ccccc1-3	61.3*	·	0.7	-213.5	?	·	1.28	?	3.82	8.6	-10.9	6.3
Cn1c2nc3ccccc3c-2nc2ccccc21	54.1*	·	1.4	-24.6	38.6*	-1.6	1.04	0.809	6.44*	-9.7	5.7	-4.6
O=c1c(-c2nc3ccccc3s2)cccn1Cc1ccc(Cl)cc1	67.0*	·	-0.2	-18.3	22.6	·	1.04	0.975	1.4	-10.2	3.4	-16.1
O=C(Nc1nccs1)C(=O)c1c[nH]c2ccccc12	68.1*	?	-5.2	-164.7	59.2*	·	1.08	0.872	1.47	-9.3	-12.5	-9.1
Cc1ccc(NC(=O)c2ccc(CSc3ccccn3)cc2)c(O)c1	·	·	·	-44.8	26.1	-0.4	·	·	·	·	·	·
CCn1c(C)nc2cc(C(=O)NN=Cc3ccccc3OC(F)F)ccc21	79.4*	90.4*	-4.9	-66.7	-3.4	-0.6	1.08	1.2	1.37	-11.3	-26.5	-11.0
Cn1c(=O)c2c(nc(SCCN3CCOCC3)n2Cc2ccccc2Cl)n(C)c1=O	-1.7	·	0.9	9.7	1.4	-0.1	·	·	·	·	·	·
COc1cc(OC)c(C(=O)Nc2cccnc2)cc1OC	-7.7	10.2	-1.3	2.2	0.5	-2.9	·	·	·	·	·	·
COc1cc(/C=C2/C(=N)N3N=C(CC(=O)N4CCOCC4)SC3=NC2=O)ccc1OCc1ccc(F)cc1	48.0*	69.3	-4.5	-22.1	20.8	-1.9	1.5	0.901	1.28	-7.1	-9.4	-9.5
COc1ccc(NC(=O)Nc2cccc(C)n2)cc1	66.4*	68.4	-2.0	-44.8	21.0	-0.1	1.06	0.878	2	-1.2	-0.7	-7.3
CC(C)N1CC2(CC(c3ccccc3F)=NO2)CN1C(=O)c1ccc(C(C)(C)C)cc1 (stereo unspecified)	74.6*	·	·	17.9	-0.6	·	0.917	0.888	1.66	-6.4	-1.0	-8.7
